Reference: paper PMC3580291 (Cell Calcium, 2013)
Where two headings read alike, the source gives them in different places.

Columns and labels:
CRAC currents = conditions: cited from earlier work
Orai1 currents = conditions: cited from earlier work
Orai2 = conditions: high concentrations (50 μM), compared with Orai1; cited from earlier work
Orai3 = conditions: cited from earlier work
STIM1/Orai1 currents = STIM1/Orai1 currents (Homo sapiens, UniProt Q96D31); experiment: whole-cell patch-clamp of STIM1-mediated Orai1 currents in HEK293 cells; format: cell-based; conditions: for inhibition of maximally activated STIM1/Orai1 currents: whole cell inward current at −74 mV, HEK293; for kinetics of Orai1 current inhibition, slower than La^3+: relative to La^3+; for recovery of Orai1 currents upon wash-out: after full block by 10 μM, 4–5 min wash-out with 10 mM Ca^2+ solution
Summary of the method: (§1)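 HEK293 cells transfected with CFP-STIM1 plus YFP-Orai construct and recorded 24 h later. Whole-cell patch clamp at 20–24 °C with passive store depletion via a pipette containing (mM) 145 Cs methanesulfonate, 20 EGTA, 3.5 MgCl2, 8 NaCl, 10 HEPES, pH 7.2. Bath contained 10 mM CaCl2, pH 7.4. Ramps from −90 to +90 mV over 1 s, every 5 s, from 0 mV holding. Inward current taken at −74 mV. Leak correction used the initial trace or post-10 μM La3+ trace.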

[1] = tested on: interleukin-2 (IL-2) production in lymphocytes; conditions: cited from earlier work
[2] = tested on: CRAC/SOC currents in RBL cells; conditions: 30 μM; cited from earlier work
STIM1/Orai3 currents = STIM1/Orai3 currents (Homo sapiens, UniProt Q9BRQ5); experiment: whole-cell patch-clamp of STIM1-mediated Orai3 currents in HEK293 cells; format: cell-based; conditions: for inhibition of maximally activated STIM1/Orai3 currents: 10 μM, whole cell inward current at −74 mV, HEK293; for recovery of Orai3 currents upon wash-out: after full block by 10 μM, 4–5 min wash-out with 10 mM Ca^2+ solution
Summary of the method: as §1

[3] = molecular target: STIM1-CFP/Orai1-YFP interaction (Homo sapiens, UniProt Q13586+Q96D31); experiment: confocal FRET microscopy of STIM1/Orai1 coupling; format: cell-based; conditions: 10 μM after store-depletion by thapsigargin; HEK cells
Summary of the method: (§2)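 HEK293 cells transfected with CFP/YFP-tagged STIM1 and/or Orai1 and imaged 24 h later by confocal FRET microscopy with 457/488/514 nm laser lines. CFP, FRET and YFP images used about 900–1500 ms illumination. Crosstalk and cross-excitation factors were set per construct daily. Pixelwise corrected FRET (NFRET) was computed after background subtraction, limited to CFP:YFP molar ratio 1:10–10:1. Data given as mean ± S.E.M.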

rat-TRPV6 channels = rat-TRPV6 channels (Rattus norvegicus, UniProt Q9R186); experiment: whole-cell patch-clamp of TRPV6 expressing HEK293 cells; format: cell-based; conditions: 10 μM, −74 mV
[4] = molecular target: STIM1/Orai1 D110/112/114A (Homo sapiens, UniProt Q96D31, D110A/D112A/D114A); format: cell-based; conditions: 10 μM
human lung mast cells = conditions: 3 μM; cited from earlier work
CaV1.2 (L-type) = CaV1.2 (L-type) (Homo sapiens, UniProt Q13936); experiment: selectivity profile, over-expressed ion channel; format: cell-based; conditions: Activity (IC50), antagonistic action; Human CaV1.2 (L-type)
[5] = molecular target: CFP-STIM1/YFP-STIM1 oligomerization (Homo sapiens, UniProt Q13586); experiment: confocal FRET microscopy of STIM1 oligomerization; format: cell-based; conditions: 10 μM applied 5 min before store-depletion with 2 μM thapsigargin
Summary of the method: as §2

STIM1/Orai1 E106D = STIM1/Orai1 E106D (Homo sapiens, UniProt Q96D31, E106D); experiment: whole-cell patch-clamp of STIM1-activated Orai1 E106D pore mutant currents; format: cell-based
Summary of the method: as §1

HEK293 cells = format: cell-based
[6] = molecular target: 2-APB stimulated Orai3 currents (Homo sapiens, UniProt Q9BRQ5); experiment: whole-cell patch-clamp of 2-APB stimulated Orai3 currents; format: cell-based
[7] = tested on: endogenous CRAC channels of RBL-2H3 cells; experiment: whole-cell patch-clamp of endogenous CRAC currents in RBL-2H3 cells; format: cell-based, rat; conditions: 10 μM; passive store-depletion; −74 mV
Summary of the method: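 RBL-2H3 cells grown in RPMI 1640 with 10% FBS, 1% penicillin–streptomycin and 1% L-glutamine at 37 °C, 5% CO2. Endogenous CRAC current activated by passive store depletion (20 mM EGTA pipette) in whole-cell mode. Inward current at −74 mV followed during perfusion of 10 μM test compound, with 10 μM La3+ as reference.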

L-type Ca^2+ channels = L-type Ca^2+ channels (Homo sapiens, UniProt Q13936); experiment: whole-cell patch-clamp of L-type Ca2+ channel expressing HEK293 cells; format: cell-based; conditions: 10 μM
[8] = tested on: STIM1 clustering in smooth muscle cells; conditions: cited from earlier work
RBL mast cells = conditions: read-out: IC50 on RBL mast cells; cited from earlier work

Chain of STIM1/Orai1 currents (Q96D31 whole entry): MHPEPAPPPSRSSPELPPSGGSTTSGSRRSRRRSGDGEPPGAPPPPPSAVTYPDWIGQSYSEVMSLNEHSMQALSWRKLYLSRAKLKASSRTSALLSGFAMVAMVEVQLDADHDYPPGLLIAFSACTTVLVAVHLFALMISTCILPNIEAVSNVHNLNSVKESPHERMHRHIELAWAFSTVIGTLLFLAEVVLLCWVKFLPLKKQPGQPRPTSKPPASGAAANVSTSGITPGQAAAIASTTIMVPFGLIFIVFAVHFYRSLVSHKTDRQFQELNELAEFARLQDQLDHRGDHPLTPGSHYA
Chain of STIM1/Orai1 currents (Q13586 23-685 partner): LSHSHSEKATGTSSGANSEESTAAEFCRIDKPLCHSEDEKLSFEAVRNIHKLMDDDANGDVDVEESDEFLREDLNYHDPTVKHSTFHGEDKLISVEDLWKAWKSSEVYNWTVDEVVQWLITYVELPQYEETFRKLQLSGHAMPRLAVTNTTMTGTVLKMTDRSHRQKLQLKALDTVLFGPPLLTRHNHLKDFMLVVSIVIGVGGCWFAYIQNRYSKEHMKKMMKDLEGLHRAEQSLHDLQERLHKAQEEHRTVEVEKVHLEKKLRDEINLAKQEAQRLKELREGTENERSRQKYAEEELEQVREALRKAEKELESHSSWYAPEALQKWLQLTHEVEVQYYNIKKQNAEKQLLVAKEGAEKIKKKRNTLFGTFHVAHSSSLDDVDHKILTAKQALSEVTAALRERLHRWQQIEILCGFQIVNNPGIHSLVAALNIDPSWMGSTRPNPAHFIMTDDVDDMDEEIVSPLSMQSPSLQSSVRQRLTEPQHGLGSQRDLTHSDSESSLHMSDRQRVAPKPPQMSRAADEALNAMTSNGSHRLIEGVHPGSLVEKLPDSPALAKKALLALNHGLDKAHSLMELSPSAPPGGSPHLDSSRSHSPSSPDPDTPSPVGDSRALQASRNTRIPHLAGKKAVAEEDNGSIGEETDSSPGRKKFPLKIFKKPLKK
Chain of L-type Ca^2+ channels (Q13936 1-2138 isoform Q13936-20): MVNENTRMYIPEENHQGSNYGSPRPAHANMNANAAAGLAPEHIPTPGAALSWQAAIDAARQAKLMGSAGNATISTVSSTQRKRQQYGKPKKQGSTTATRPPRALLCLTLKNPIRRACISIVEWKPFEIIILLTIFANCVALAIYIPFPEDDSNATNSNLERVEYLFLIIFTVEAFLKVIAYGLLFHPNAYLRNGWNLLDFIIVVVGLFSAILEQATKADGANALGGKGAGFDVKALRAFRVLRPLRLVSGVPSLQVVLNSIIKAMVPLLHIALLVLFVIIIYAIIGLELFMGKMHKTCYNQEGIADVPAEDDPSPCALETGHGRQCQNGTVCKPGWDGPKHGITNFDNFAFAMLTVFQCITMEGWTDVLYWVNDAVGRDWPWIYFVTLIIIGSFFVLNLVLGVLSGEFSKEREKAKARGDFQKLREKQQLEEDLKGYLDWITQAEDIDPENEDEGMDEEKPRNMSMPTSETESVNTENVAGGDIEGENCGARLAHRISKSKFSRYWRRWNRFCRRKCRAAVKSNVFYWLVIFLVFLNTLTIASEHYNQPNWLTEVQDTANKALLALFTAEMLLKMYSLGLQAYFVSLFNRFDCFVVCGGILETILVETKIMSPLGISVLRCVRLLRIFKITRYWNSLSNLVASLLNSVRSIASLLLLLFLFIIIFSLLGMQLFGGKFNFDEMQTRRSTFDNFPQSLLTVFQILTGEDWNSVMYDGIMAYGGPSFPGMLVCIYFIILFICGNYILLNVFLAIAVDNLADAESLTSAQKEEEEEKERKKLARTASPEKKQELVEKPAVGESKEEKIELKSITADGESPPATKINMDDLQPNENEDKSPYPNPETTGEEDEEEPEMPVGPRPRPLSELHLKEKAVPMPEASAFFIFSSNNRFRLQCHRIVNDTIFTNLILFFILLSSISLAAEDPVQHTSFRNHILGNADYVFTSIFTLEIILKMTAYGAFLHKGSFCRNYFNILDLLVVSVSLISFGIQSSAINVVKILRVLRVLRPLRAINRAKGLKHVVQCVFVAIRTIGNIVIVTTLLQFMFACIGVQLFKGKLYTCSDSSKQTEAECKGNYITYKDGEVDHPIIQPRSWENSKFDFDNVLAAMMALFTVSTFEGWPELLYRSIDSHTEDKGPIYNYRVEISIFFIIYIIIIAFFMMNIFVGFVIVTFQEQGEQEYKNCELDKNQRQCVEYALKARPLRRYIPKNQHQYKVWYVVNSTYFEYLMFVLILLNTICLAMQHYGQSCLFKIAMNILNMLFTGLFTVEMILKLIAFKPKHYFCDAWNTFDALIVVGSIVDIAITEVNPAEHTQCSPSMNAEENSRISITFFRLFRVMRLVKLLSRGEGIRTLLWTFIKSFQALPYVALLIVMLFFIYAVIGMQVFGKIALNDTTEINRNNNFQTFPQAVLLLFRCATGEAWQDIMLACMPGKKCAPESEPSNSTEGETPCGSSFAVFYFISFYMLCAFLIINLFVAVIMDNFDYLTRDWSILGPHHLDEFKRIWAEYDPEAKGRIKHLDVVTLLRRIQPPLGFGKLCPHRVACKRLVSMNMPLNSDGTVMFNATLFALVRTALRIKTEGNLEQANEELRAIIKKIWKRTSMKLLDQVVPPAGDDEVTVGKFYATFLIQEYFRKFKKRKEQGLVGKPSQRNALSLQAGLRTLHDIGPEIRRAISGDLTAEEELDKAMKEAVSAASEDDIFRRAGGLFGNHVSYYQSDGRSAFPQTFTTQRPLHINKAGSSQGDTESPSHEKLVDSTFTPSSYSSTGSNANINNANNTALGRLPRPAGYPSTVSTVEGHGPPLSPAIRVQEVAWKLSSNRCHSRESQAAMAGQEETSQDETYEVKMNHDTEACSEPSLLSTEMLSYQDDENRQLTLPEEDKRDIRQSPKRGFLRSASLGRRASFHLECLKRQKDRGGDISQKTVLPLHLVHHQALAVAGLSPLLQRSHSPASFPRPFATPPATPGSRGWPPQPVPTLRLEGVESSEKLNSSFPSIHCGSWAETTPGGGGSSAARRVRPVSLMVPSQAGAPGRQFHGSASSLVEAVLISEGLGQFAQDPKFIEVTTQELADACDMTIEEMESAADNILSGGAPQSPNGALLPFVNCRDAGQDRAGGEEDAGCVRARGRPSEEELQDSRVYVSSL
Chain of L-type Ca^2+ channels (Q08289 whole entry partner): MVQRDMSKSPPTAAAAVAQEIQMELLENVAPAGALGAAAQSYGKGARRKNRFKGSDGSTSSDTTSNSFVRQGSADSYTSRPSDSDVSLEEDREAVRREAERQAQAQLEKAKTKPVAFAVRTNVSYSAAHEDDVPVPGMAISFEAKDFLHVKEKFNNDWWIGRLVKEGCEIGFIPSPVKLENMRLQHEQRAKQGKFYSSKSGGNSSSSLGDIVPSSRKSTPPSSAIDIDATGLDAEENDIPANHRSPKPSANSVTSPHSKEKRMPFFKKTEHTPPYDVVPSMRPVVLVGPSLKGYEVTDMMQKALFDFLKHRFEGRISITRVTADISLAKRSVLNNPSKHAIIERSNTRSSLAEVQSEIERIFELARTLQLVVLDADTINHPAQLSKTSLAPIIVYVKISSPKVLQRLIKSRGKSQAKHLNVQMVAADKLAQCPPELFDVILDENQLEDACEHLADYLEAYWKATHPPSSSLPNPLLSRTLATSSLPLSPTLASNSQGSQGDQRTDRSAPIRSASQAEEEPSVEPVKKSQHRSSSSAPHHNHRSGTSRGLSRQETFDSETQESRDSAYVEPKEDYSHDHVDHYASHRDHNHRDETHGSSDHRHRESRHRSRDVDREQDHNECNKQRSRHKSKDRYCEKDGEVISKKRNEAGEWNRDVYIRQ
Chain of L-type Ca^2+ channels (P54289 25-1103 partner): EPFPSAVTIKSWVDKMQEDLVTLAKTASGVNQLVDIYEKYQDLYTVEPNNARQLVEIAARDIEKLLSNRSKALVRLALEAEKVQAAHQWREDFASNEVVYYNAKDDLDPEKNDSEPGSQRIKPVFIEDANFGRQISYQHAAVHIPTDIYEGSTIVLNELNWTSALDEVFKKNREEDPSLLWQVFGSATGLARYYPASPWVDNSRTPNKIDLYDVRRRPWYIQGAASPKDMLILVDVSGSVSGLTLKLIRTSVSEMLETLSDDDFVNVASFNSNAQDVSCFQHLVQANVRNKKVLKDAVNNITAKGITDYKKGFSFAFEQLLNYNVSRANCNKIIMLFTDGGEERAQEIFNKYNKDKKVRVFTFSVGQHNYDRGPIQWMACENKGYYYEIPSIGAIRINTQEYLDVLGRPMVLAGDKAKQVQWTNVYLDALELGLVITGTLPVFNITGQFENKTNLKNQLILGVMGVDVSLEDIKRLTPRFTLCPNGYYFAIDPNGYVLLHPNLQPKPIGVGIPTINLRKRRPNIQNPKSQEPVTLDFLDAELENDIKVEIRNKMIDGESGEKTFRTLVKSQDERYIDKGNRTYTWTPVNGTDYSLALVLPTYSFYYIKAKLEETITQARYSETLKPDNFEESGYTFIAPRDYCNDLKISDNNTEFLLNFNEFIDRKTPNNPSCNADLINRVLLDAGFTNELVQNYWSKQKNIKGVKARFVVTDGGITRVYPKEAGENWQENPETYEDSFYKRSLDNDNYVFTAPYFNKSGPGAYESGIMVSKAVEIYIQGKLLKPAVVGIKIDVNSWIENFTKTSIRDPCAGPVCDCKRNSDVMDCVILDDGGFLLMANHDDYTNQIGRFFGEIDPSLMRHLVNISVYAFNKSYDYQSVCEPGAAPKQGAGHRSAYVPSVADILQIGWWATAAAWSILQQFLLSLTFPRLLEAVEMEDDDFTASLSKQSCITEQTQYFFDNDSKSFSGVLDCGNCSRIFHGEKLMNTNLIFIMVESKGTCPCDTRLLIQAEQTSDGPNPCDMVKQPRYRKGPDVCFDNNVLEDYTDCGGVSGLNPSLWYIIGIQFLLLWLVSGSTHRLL
Chain of STIM1/Orai1 E106D (Q96D31 whole entry E106D): as the sequence (Q96D31 whole entry) above, with E106D counted along it
Chain of STIM1/Orai1 E106D (Q13586 23-685 partner): as the sequence (Q13586 23-685 partner) above
Chain of STIM1/Orai1 D110/112/114A (Q96D31 whole entry D110A/D112A/D114A): as the sequence (Q96D31 whole entry) above, with D110A, D112A, D114A counted along it
Chain of STIM1/Orai1 D110/112/114A (Q13586 23-685 partner): as the sequence (Q13586 23-685 partner) above
Chain of CFP-STIM1/YFP-STIM1 oligomerization (Q13586 23-685): as the sequence (Q13586 23-685 partner) above
Chain of CFP-STIM1/YFP-STIM1 oligomerization (Q13586 23-685): as the sequence (Q13586 23-685 partner) above

SMILES: NCCOB(c1ccccc1)c1ccccc1 [2-APB, 2-aminoethoxydiphenylborate]
- effect on CRAC currents (CRAC currents; concentrations higher than 10 μM): completely blocked
- effect on CRAC currents (CRAC currents; low concentrations (1–5 μM)): enhanced
- effect on over-expressed Orai1 (Orai1 currents; high concentrations (50 μM)): robust block
- effect on Orai1 currents (Orai1 currents; higher concentrations (>40 μM)): inhibit
- effect on Orai1 currents (Orai1 currents; low concentrations (5 μM)): enhance
- effect on over-expressed Orai2 (Orai2): less sensitive
- effect on Orai3 currents (Orai3; 75 μM, independent of STIM1): robust current stimulation
- effect on over-expressed Orai3 (Orai3): robustly stimulated
- effect on STIM1/Orai1 currents (STIM1/Orai1 currents; 75 μM): transient stimulation followed by a complete inhibition

SMILES: Cc1nnsc1C(=O)Nc1ccc(-n2nc(C(F)(F)F)cc2C(F)(F)F)cc1 [BTP2]
- effect on interleukin-2 (IL-2) production in lymphocytes [1]: potently blocks

SMILES: CC/C(=C(/CC)c1ccc(O)cc1)c1ccc(O)cc1 [DES, diethylstilbestrol, reference compound]
- block of CRAC/SOC currents in RBL cells [2]: effective block
- time to full blockade of STIM1-activated Orai1 currents (STIM1/Orai1 currents; 10 μM (Fig. 2B)): ≤ 50 s
- inhibition of maximally activated STIM1/Orai1 currents (STIM1/Orai1 currents; 10 μM): full and rapid blockade

SMILES: O=C(Nc1ccn(Cc2ccccc2Oc2ccccc2)n1)c1c(F)cccc1F [GSK-5503A, 2,6-difluoro-N-(1-(2-phenoxybenzyl)-1H-pyrazol-3-yl)benzamide]
- kinetics of Orai1 current inhibition, slower than La^3+ (STIM1/Orai1 currents; 10 μM): 2.5 fold
- inhibition of maximally activated STIM1/Orai1 currents (STIM1/Orai1 currents; 10 μM): complete Orai1 current inhibition
- recovery of Orai1 currents upon wash-out (STIM1/Orai1 currents): not readily reversible
- inhibition of maximally activated STIM1/Orai3 currents (STIM1/Orai3 currents): fully inhibited
- recovery of Orai3 currents upon wash-out (STIM1/Orai3 currents): not readily reversible

SMILES: O=C(Nc1ccn(Cc2ccc(O)cc2C(F)(F)F)n1)c1c(F)cccc1F [GSK-7975A, 2,6-difluoro-N-(1-(4-hydroxy-2-(trifluoromethyl)benzyl)-1H-pyrazol-3-yl)benzamide]
- effect on FRET plateau representing STIM1/Orai1 interaction [3]: did not significantly alter
- inhibition of TRPV6 currents (rat-TRPV6 channels): completely inhibited
- inhibition of STIM1-activated Orai1 D110/112/114A currents [4]: substantial inhibition almost comparable to that of wild-type Orai1
- Ca^2+ influx in human lung mast cells (human lung mast cells): significantly reduced
- release of inflammatory mediators from human lung mast cells (human lung mast cells): significantly reduced
- IC50 (CaV1.2 (L-type)): ~8 µM
- effect on FRET increase (STIM1 oligomerization) upon store-depletion [5]: unaffected
- inhibition of STIM1-activated Orai1 E106D currents (STIM1/Orai1 E106D; 10 μM): no inhibition
- inhibition of STIM1-mediated Orai1 E106D currents (STIM1/Orai1 E106D; 100 μM): substantially but not fully restored the inhibitory effect
- amount of Ca^2+ released from ER stores (HEK293 cells; 10 μM pre-incubation, stimulation by carbachol (CCH) or BHQ): not markedly altered
- inhibition of endogenous store-operated Ca^2+ entry of HEK293 cells (HEK293 cells; pre-incubation with 10 μM, Fura-2): substantially inhibited
- inhibition of maximally 2-APB stimulated Orai3 currents ([6]; 10 μM, 75 μM 2-APB): totally ineffective
- inhibition of maximally 2-APB activated Orai3 currents ([6]; 100 μM): full inhibition
- inhibition at 50 µM ([6]; read-out: inhibition of maximally 2-APB activated Orai3 currents): 50%
- inhibition of RBL CRAC currents [7]: fully blocked
- inhibition of L-type Ca^2+ channel currents (L-type Ca^2+ channels): moderate inhibition
- Hill coefficient, inhibition of Orai1 currents (STIM1/Orai1 currents): ~1
- effect on Ca^2+-induced fast inactivation of STIM1/Orai1 (STIM1/Orai1 currents; 3 μM (Suppl. Fig. 1)): did not significantly increase inactivation
- inhibition of CRAC currents upon intracellular application (STIM1/Orai1 currents; 10 μM intracellular application, data not shown): slight inhibition
- inhibition of STIM1/Orai1 monovalent currents in divalent free (DVF) solution (STIM1/Orai1 currents; 10 μM, Na^+ as main charge carrier): fully blocked
- kinetics of Orai1 current inhibition, slower than La^3+ (STIM1/Orai1 currents; 10 μM): 2.5 fold
- inhibition of maximally activated STIM1/Orai1 currents (STIM1/Orai1 currents; 10 μM): complete Orai1 current inhibition
- recovery of Orai1 currents upon wash-out (STIM1/Orai1 currents): not readily reversible
- Hill coefficient, inhibition of Orai3 currents (STIM1/Orai3 currents): ~1
- inhibition of maximally activated STIM1/Orai3 currents (STIM1/Orai3 currents): fully inhibited
- recovery of Orai3 currents upon wash-out (STIM1/Orai3 currents): not readily reversible

SMILES: [La+3] [La^3+, reference compound]
- inhibition of TRPV6 currents (rat-TRPV6 channels): fully blocked
- inhibition of L-type Ca^2+ channel currents (L-type Ca^2+ channels): fully blocked
- inhibition of maximally activated STIM1/Orai1 currents (STIM1/Orai1 currents; 10 μM): complete inhibition

SMILES: COc1ccc(OC)c(-c2ccc(NC(=O)c3ccncc3F)cc2)c1 [Synta-66, N-(2′,5′-dimethoxy-[1,1′-biphenyl]-4-yl)-3-fluoroisonicotinamide, reference compound]
- inhibition of maximally activated STIM1/Orai1 currents (STIM1/Orai1 currents; 10 μM): reduced Orai1 currents
- interference with STIM1 clustering [8]: does not interfere with STIM1 clustering
- inhibition of maximally activated STIM1/Orai3 currents (STIM1/Orai3 currents): inhibited Orai3 currents at a similar rate to the GSK compounds
- IC50 (RBL mast cells): 1 to 3 µM
